ChEMBL document CHEMBL1158347, “Substituted quinazolines, part 3. Synthesis, in vitro antitumor activity and molecular modeling study of certain 2-thieno-4(3H)-quinazolinone analogs” (2009)

Assays:
Type in all cases: functional
[1] = Growth inhibition of human prostate cancer cells after 48 hrs; conditions: Cancer cell lines
Method in brief: (§1)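 NCI in vitro disease-oriented human tumor cell line screen. Compounds passing a one-dose primary assay (MCF-7, NCI-H460, SF-268; pass = growth of any line reduced to 32% or less) were tested on the 60-line panel over a 5-log dose range. Compounds were dissolved in DMSO, with under 1% DMSO in final dilutions, and tested in duplicate at 6×10^4 cells/ml. Cells were incubated at 37 °C in 5% CO2 for 48 h, then diluted 10-fold in saline and counted with a Coulter counter, with counts corrected for dilution. Controls held PBS/DMSO at identical dilutions. GI50 was reported per line and as subpanel/full-panel mean-graph midpoint.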

[2] = Growth inhibition of human Colon cancer cells after 48 hrs; conditions: Cancer cell lines; method in brief: as §1
UACC-257 = experiment: Growth inhibition of human UACC257 cells after 48 hrs; conditions: UACC-257, 48 h; method in brief: as §1
[3] = Growth inhibition of human leukemia cells after 48 hrs; conditions: Leukemia cell; method in brief: as §1
[4] = Growth inhibition of human ovarian cancer cells after 48 hrs; conditions: Cancer cell lines; method in brief: as §1
SK-MEL-2 = experiment: Growth inhibition of human SK-MEL-2 cells after 48 hrs; conditions: SK-MEL-2, 48 h; method in brief: as §1
K562 = experiment: Growth inhibition of human K562 cells after 48 hrs; conditions: K562, 48 h; method in brief: as §1
CCRF-CEM = experiment: Growth inhibition of human CCRF-CEM cells after 48 hrs; conditions: for CC50: read-out: LC50 (the source's name); method in brief: as §1
[5] = Growth inhibition of human melanoma cells after 48 hrs; conditions: Melanoma cell; method in brief: as §1
NSCLC = experiment: Growth inhibition of human NSCLC cells after 48 hrs; method in brief: as §1
RPMI-8226 = experiment: Growth inhibition of human RPMI8226 cells after 48 hrs; conditions: RPMI-8226, 48 h; for CC50: read-out: LC50 (the source's name); method in brief: as §1
MCF7 = experiment: Growth inhibition of human MCF7 cells after 48 hrs; conditions: MCF7, 48 h; for CC50: read-out: LC50 (the source's name); method in brief: as §1
[6] = Growth inhibition of human breast cancer cells after 48 hrs; conditions: Cancer cell lines; method in brief: as §1
HL-60(TB) = experiment: Growth inhibition of human HL-60(TB) cells after 48 hrs; conditions: HL-60, 48 h; for CC50: read-out: LC50 (the source's name)
Method in brief: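 NCI 60-cell-line screen over a 5-log dose range. Compounds were dissolved in DMSO, final DMSO under 1%. Duplicate wells were seeded at 6×10^4 cells/ml, with PBS/DMSO vehicle controls at identical dilutions. Cells were incubated 48 h at 37 °C in humidified 5% CO2, diluted 10-fold in saline, and counted by Coulter counter with dilution correction. GI50 read-out.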

SF-539 = experiment: Growth inhibition of human SF539 cells after 48 hrs; conditions: SF-539, 48 h; for CC50: read-out: LC50 (the source's name); method in brief: as §1
[7] = Growth inhibition of human CNS cancer cells after 48 hrs; conditions: Cancer cell lines; method in brief: as §1
[8] = Growth inhibition of human renal cancer cells after 48 hrs; conditions: Cancer cell lines; method in brief: as §1
T47D = experiment: Growth inhibition of human T47D cells after 48 hrs; method in brief: as §1
[9] = read-out: LC50 (the source's name)

O=c1c2cc(I)ccc2nc(-c2cccs2)n1Nc1ccccc1
GI50 [1]: 1.61 µM | TGI [1]: > 100 µM | GI50 [2]: 6.5 µM | TGI [2]: 79.2 µM | GI50 (UACC-257): 32 µM | TGI (UACC-257): > 100 µM | GI50 [3]: 12.7 µM | TGI [3]: 87.1 µM | GI50 [4]: 8.6 µM | TGI [4]: 80.1 µM | GI50 (SK-MEL-2): 0.3 µM | TGI (SK-MEL-2): 2 µM | GI50 (K562): 0.3 µM | TGI (K562): 23 µM | GI50 (CCRF-CEM): 51 µM | TGI (CCRF-CEM): > 100 µM | CC50 (CCRF-CEM): > 100 µM | GI50 [5]: 8.5 µM | TGI [5]: 85.9 µM | GI50 (NSCLC): 8.6 µM | TGI (NSCLC): 88 µM | GI50 (RPMI-8226): 5 µM | TGI (RPMI-8226): > 100 µM | CC50 (RPMI-8226): > 100 µM | GI50 (MCF7): 2 µM | TGI (MCF7): > 100 µM | CC50 (MCF7): > 100 µM | GI50 [6]: 5.9 µM | TGI [6]: > 100 µM | GI50 (HL-60(TB)): 0.4 µM | TGI (HL-60(TB)): > 100 µM | CC50 (HL-60(TB)): > 100 µM | GI50 (SF-539): 34 µM | TGI (SF-539): > 100 µM | CC50 (SF-539): > 100 µM | GI50 [7]: 16.3 µM | TGI [7]: 81.9 µM | GI50 [8]: 19.7 µM | TGI [8]: 93.1 µM

O=C(Nn1c(-c2cccs2)nc2ccc(I)cc2c1=O)c1ccccc1
GI50 [1]: 27.2 µM | TGI [1]: 73.3 µM | GI50 [2]: 35.4 µM | TGI [2]: 90 µM | GI50 (UACC-257): < 0.01 µM | LC50 (UACC-257): > 100 µM | TGI (UACC-257): 31 µM | GI50 [3]: 33.9 µM | TGI [3]: 71.5 µM | GI50 [4]: 27.4 µM | TGI [4]: 74.4 µM | GI50 (SK-MEL-2): 24 µM | LC50 (SK-MEL-2): > 100 µM | TGI (SK-MEL-2): 69 µM | GI50 (T47D): 11 µM | LC50 (T47D): > 100 µM | TGI (T47D): 38 µM | GI50 (K562): 44 µM | LC50 (concentration killing 50% of cells) (K562): > 100 µM | TGI (K562): > 100 µM | GI50 (CCRF-CEM): 39 µM | TGI (CCRF-CEM): > 100 µM | CC50 (CCRF-CEM): > 100 µM | GI50 [5]: 35.5 µM | TGI [5]: 62.1 µM | GI50 (NSCLC): 25.6 µM | TGI (NSCLC): 75.3 µM | GI50 (RPMI-8226): 23 µM | TGI (RPMI-8226): 58 µM | CC50 (RPMI-8226): > 100 µM | GI50 (MCF7): 23 µM | TGI (MCF7): > 100 µM | CC50 (MCF7): > 100 µM | GI50 [6]: 24.5 µM | TGI [6]: 72.5 µM | GI50 (HL-60(TB)): 34 µM | TGI (HL-60(TB)): > 100 µM | CC50 (HL-60(TB)): > 100 µM | GI50 (SF-539): 30 µM | TGI (SF-539): > 100 µM | CC50 (SF-539): > 100 µM | GI50 [7]: 27.4 µM | TGI [7]: 85.8 µM | GI50 [8]: 32.1 µM | TGI [8]: 86.7 µM

O=C(Nc1ccc(I)cc1C(=O)Nc1ccc(O)cc1)c1cccs1
GI50 [1]: 8.7 µM | TGI [1]: 21.1 µM | CC50 [1, 9]: 45.8 µM | GI50 [2]: 15.2 µM | LC50 [2]: 74.6 µM | TGI [2]: 34.5 µM | GI50 (UACC-257): < 0.01 µM | LC50 (UACC-257): > 100 µM | TGI (UACC-257): 22 µM | GI50 [3]: 11.5 µM | TGI [3]: 60.6 µM | CC50 [3, 9]: 91 µM | GI50 [4]: 13.3 µM | LC50 [4]: 72.5 µM | TGI [4]: 35.4 µM | GI50 (SK-MEL-2): 16 µM | LC50 (SK-MEL-2): 57 µM | TGI (SK-MEL-2): 30 µM | GI50 (T47D): 2 µM | LC50 (T47D): 50 µM | TGI (T47D): 11 µM | GI50 (K562): 24 µM | LC50 (concentration killing 50% of cells) (K562): > 100 µM | TGI (K562): > 100 µM | GI50 [5]: 11.1 µM | LC50 (lethal concentration 50%) [5]: 63.8 µM | TGI [5]: 26.9 µM | GI50 (NSCLC): 13.5 µM | LC50 (concentration killing 50% of cells) (NSCLC): 74.6 µM | TGI (NSCLC): 33.1 µM | GI50 (RPMI-8226): 3 µM | TGI (RPMI-8226): 18 µM | CC50 (RPMI-8226): 57 µM | GI50 (MCF7): 12 µM | TGI (MCF7): 33 µM | CC50 (MCF7): 94 µM | GI50 [6]: 11.9 µM | LC50 [6]: 79.4 µM | TGI [6]: 36.8 µM | GI50 (HL-60(TB)): 8 µM | TGI (HL-60(TB)): 37 µM | CC50 (HL-60(TB)): > 100 µM | GI50 (SF-539): < 0.01 µM | TGI (SF-539): 15 µM | CC50 (SF-539): 62 µM | GI50 [7]: 12.2 µM | TGI [7]: 32.4 µM | CC50 [7, 9]: 77.6 µM | GI50 [8]: 13.2 µM | TGI [8]: 29.3 µM | CC50 [8, 9]: 64.1 µM
